The values below come from ChEMBL document CHEMBL1122351, “Synthesis of (E)-1-(5-chlorothien-2-yl)-2-(1H-imidazol-1-yl)ethanone 2,6-dichlorophenylhydrazone hydrochloride, a novel, orally active antifungal agent” (1983).

In assay [1] the test system is Cavia porcellus. Put plainly: Effect of oral administration (60 mg/kg) on course of expt. Ringworm infections in guinea pig by Trichophyton mentagrophytes. Type of assay: functional. In outline:
(§1)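 Female guinea pigs, eight per group, shaved backs infected with a saline suspension of T. mentagrophytes spores. Drug given orally or applied topically; topical positive control was a 1% w/v solution in polyethylene glycol 200. Disease course followed by culture of skin and hair samples from on and around the infection sites. Result given as % reduction in recovery versus control.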

For assay [2], the system named is Rattus norvegicus. Description: Percent reduction in recovery of Candida albicans (experimental vaginitis) in rats by topical administration at 1% w/v. The class given is functional, Vagina.
The test system of assay [3] is Cavia porcellus. Description: Effect of topical administration (1% w/v) on course of expt. Ringworm infections in guinea pig by Trichophyton mentagrophytes. The class given is functional. In outline:
as §1

In assay [4] the test system is Trichophyton rubrum. Description: In vitro antifungal activity against Trichophyton rubrum. Type of assay: functional. In a few lines:
(§2)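 Agar dilution in Sabouraud dextrose agar in microtitre wells. Drug stock in Me2SO, serial twofold dilutions to final 0.8–100 µg/mL, final Me2SO 1%. Candida inoculum 10^4 cells/mL, read after 24 h at 37 °C. Dermatophytes used mycelial inocula, read after 5 days at […]. MIC is the highest dilution with no visible growth. Run in duplicate.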

The test system of assay [5] is Candida albicans. Put plainly: In vitro antifungal activity against Candida albicans 3153. The class given is functional. In outline: as §2
The subject of assay [6] is Candida albicans. Description: In vitro antifungal activity against Candida albicans GB. Type of assay: functional. In a few lines:
as §2

Assay [7] relates to Epidermophyton floccosum. Description: In vitro antifungal activity against Epidermophyton floccosum. The class given is functional. In outline:
as §2

The test system of assay [8] is Candida albicans. Description: In vitro antifungal activity against Candida albicans B. The class given is functional. In a few lines:
as §2

Assay [9] has as its system Microsporum canis. Put plainly: In vitro antifungal activity against Microsporum canis. The class given is functional. In a few lines:
as §2

For assay [10], the system named is Candida albicans. Put plainly: In vitro antifungal activity against Candida albicans A. The class given is functional. In outline:
as §2

Assay [11] has as its system Trichophyton benhamiae. Description: In vitro antifungal activity against Trichophyton mentagrophytes. Type of assay: functional, Arthroderma benhamiae. In outline:
as §2

Assay [12] relates to Rattus norvegicus. Put plainly: Percent reduction in recovery of Candida albicans (experimental vaginitis) in rats at 10 mg/kg (po). The class given is functional, Vagina. In a few lines: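 Female Wistar rats, 6 per group, hysterectomized and ovariectomized. Pseudoestrus induced and kept by s.c. estradiol diacetate (125 µg) every 3 days. Infected intravaginally with 10^7 C. albicans cells on 2 successive days, with 2 days to establish. Maximal infection meant >600 colonies per 50 µL vaginal washing. Dosed by oral gavage; % reduction in recovery versus control.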

In assay [13] the test system is Mus musculus. Put plainly: Effect of oral administration (10 mg/kg) on recovery of Candida albicans from kidneys of mice with expt. candidal infection. The class given is functional. In outline:
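Mice (10 per group) infected intravenously with a sublethal dose (50 × 10^4 cells) of C. albicans. Oral gavage at 0 and 24 h after infection. Kidneys excised 2 days post-infection, weighed and homogenized. Diluted homogenates plated on glucose-peptone agar for 24 h at 37 °C. Colony counts compared with infected, untreated controls and expressed as % reduction.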

For assay [14], the system named is Rattus norvegicus. Put plainly: Percent reduction in recovery of Candida albicans (experimental vaginitis) n rats at 20 mg/kg (po). The class given is functional, Vagina. In outline: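 Female Wistar rats, 6 per group, hysterectomized and ovariectomized. Pseudoestrus induced with subcutaneous estradiol diacetate (125 µg) after 3 weeks, then every 3 days. Infected intravaginally with 10^7 C. albicans cells on 2 successive days; treatment began 2 days later. Infection confirmed by >600 colonies per 50 µL vaginal washings. Oral dosing by gavage. Result given as % reduction in recovery versus control.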

The subject of assay [15] is Rattus norvegicus. Description: Percent reduction in recovery of Candida albicans (experimental vaginitis) n rats by topical administration at 1% w/v. Type of assay: functional, Vagina.
In assay [16] the test system is Cavia porcellus. Description: Effect of oral administration (30 mg/kg) on course of expt. Ringworm infections in guinea pig by Trichophyton mentagrophytes. Type of assay: functional. In a few lines: as §1
The subject of assay [17] is Cavia porcellus. Put plainly: Effect of topical administration (2% w/v) on course of expt. Ringworm infections in guinea pig by Trichophyton mentagrophytes. The class given is functional. In outline:
as §1

Assay [18] deals with Mus musculus. Put plainly: Effect of oral administration (2.5 mg/kg) on recovery of Candida albicans from kidneys of mice with expt. candidal infection. Type of assay: functional. In a few lines:
(§3)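 Mice, 10 per group, infected intravenously with a sublethal dose (50 × 10^4 cells) of C. albicans. Oral gavage at 0 and 24 h after infection. Killed 2 days post-infection; kidneys excised, weighed, homogenized, diluted and plated on glucose-peptone agar, 24 h at 37 °C. Colony counts compared with infected untreated controls, given as % reduction.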

Assay [19] concerns Mus musculus. Put plainly: Effect of oral administration (20 mg/kg) on recovery of Candida albicans from kidneys of mice with expt. candidal infection. Type of assay: functional. In a few lines: as §3
The subject of assay [20] is Mus musculus. Put plainly: Effect of oral administration (5 mg/kg) on recovery of Candida albicans from kidneys of mice with expt. candidal infection. The class given is functional. In outline: as §3

In brackets after ≈: the same amount, converted by molar mass.

`COC1=CC(=O)C[C@@H](C)[C@]12Oc1c(Cl)c(OC)cc(OC)c1C2=O` [GRISEOFULVIN] had a Reduction in assay [1] of 90%.

Take `Clc1ccccc1C(c1ccccc1)(c1ccccc1)n1ccnc1` [CLOTRIMAZOLE]: the Reduction is listed as 75% in [2] and 88% in assay [3].

As usually defined, the MIC is the smallest concentration in the dilution series that meets the test's criterion for growth inhibition. Low values mean greater potency, high ones weaker potency. For the molecule `Cl.Clc1ccc(/C(Cn2ccnc2)=N\Nc2c(Cl)cccc2Cl)s1`, the MIC in assay [4] came out at 12.5 µg/mL; in [5], 12.5 µg/mL; in [6], 12.5 µg/mL; in [7] it was 25 µg/mL; in assay [8] it was 6.2 µg/mL; in assay [9], 25 µg/mL. The MIC in assay [10] was 6.2 µg/mL; in [11], 12.5 µg/mL.

On to `Clc1ccc(COC(Cn2ccnc2)c2ccc(Cl)cc2Cl)c(Cl)c1` (stereo not drawn) [MICONAZOLE], for which the minimal inhibitory concentration (MIC) in assay [4] is 1.6 µg/mL (≈ 3.84 µM); in [5], 12.5 µg/mL (≈ 30 µM); in assay [6], 6.2 µg/mL (≈ 14.9 µM); in assay [7], 12.5 µg/mL (≈ 30 µM); in assay [8], 6.2 µg/mL (≈ 14.9 µM); in assay [9] it was 6.2 µg/mL (≈ 14.9 µM). Also, the minimum inhibitory concentration (MIC) in assay [10] stood at 6.2 µg/mL (≈ 14.9 µM); in assay [11], 1.6 µg/mL (≈ 3.84 µM).

On to `CC(=O)N1CCN(c2ccc(OCC3COC(Cn4ccnc4)(c4ccc(Cl)cc4Cl)O3)cc2)CC1` (stereo not drawn) [KETOCONAZOLE], for which the Reduction in assay [12] worked out at 68%; in assay [13], 57%.

As to `Cl.Clc1ccc(/C(Cn2ccnc2)=N/Nc2c(Cl)cccc2Cl)s1` [ZINOCONAZOLE HYDROCHLORIDE], the Reduction amounted to 63% in assay [14]; 54% in assay [15]; 70% in assay [16]; 47% in assay [12]; 77% in [17]; 9% in assay [18]. Moreover, the Reduction in assay [13] came out at 65%; in assay [19], 44%; in assay [20], 43%. Also, the MIC worked out at 25 µg/mL in assay [4]; 12.5 µg/mL in assay [5]; 12.5 µg/mL in [6]; 25 µg/mL in assay [7]; 6.2 µg/mL in [8]; 25 µg/mL in [9]. In addition, the MIC is 6.2 µg/mL in assay [10] and 12.5 µg/mL in assay [11].
